In data set [1] the target is Botulinum neurotoxin type A (Clostridium botulinum, UniProt P0DPI0).
Data set [2] deals with Liver microsome. In words: Drug metabolism in Sprague-Dawley rat liver microsomes assessed as metabolic rate at 1 uM by reversed phase LC/MS analysis. It is filed as ADME. An outline of the steps: (§1)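 Liver microsomes were from humans (pooled from 10 male donors) or male Sprague–Dawley rats aged 8–10 weeks. Incubations used 0.125 mg/mL total protein and 1.0 μM drug at 37 °C, sampled at 0, 5, 15, 30 and 60 min. Parent-to-product transitions were read by reversed-phase LC with triple quadrupole MS, and % remaining was taken relative to time zero. t1/2 = −ln(2)/k, with k from log–linear regression.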
For orientation: Microsomes from liver hold many membrane-bound enzymes, among them those of drug oxidation.

The nature of data set [3]: Aqueous solubility of the compound at pH 1 after 24 hrs by shake flask method. It is filed as physicochemical. The procedure, abridged: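 Miniaturized shake-flask method: analyte at 1.0 mM in aqueous solution at pH 1.0 or 6.8, shaken gently (600 rpm) in a syringeless filter at room temperature for 24 h. Filtrate was collected after a further 30 min, diluted in 50:50 MeCN/water with 0.1% formic acid, and analysed by LC–MS/MS. Calibration range was 0.05–12.5 μM at pH 6.8 and 5.0–25000 μM at pH 1.0.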

The subject of data set [4] is Plasma. In words: Metabolic stability in Sprague-Dawley rat plasma assessed as compound remaining at 1 uM measured at 3 hrs by LC-MS/MS analysis. It is filed as ADME, cell-free. An outline of the steps: (§2)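 Compound at 1.0 μM was incubated in plasma at 37 °C and sampled at 0, 1, 3, 5 and 24 h. Proteins were precipitated with cold acetonitrile containing internal standard, and samples were analysed by LC–MS/MS for percent remaining. Half-life came from regression analysis.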

The subject of data set [5] is Plasma. Description: Metabolic stability in human plasma assessed as compound remaining at 1 uM measured at 3 hrs by LC-MS/MS analysis. Format: ADME, cell-free. The procedure, abridged: as §2
Data set [6] deals with Liver microsome. Description: Half life in human liver microsomes at 1 uM by reversed phase LC/MS analysis. It is filed as ADME. An outline of the steps:
as §1

Data set [7] concerns Plasma. In words: Half life in human plasma at 1 uM by LC-MS/MS analysis. It is filed as ADME, cell-free. The procedure, abridged:
as §2

In data set [8] the test system is Liver microsome. Description: Drug metabolism in human liver microsomes assessed as metabolic rate at 1 uM by reversed phase LC/MS analysis. It is filed as ADME. An outline of the steps:
as §1

For data set [9], the system named is Liver microsome. In words: Half life in Sprague-Dawley rat liver microsomes at 1 uM by reversed phase LC/MS analysis. Format: ADME. An outline of the steps: as §1
Data set [10] deals with Plasma. Description: Half life in Sprague-Dawley rat plasma at 1 uM by LC-MS/MS analysis. Format: ADME, cell-free. The procedure, abridged:
as §2

Converted amounts (≈) assume the structure as drawn.

Chain of Botulinum neurotoxin type A (P0DPI0 2-448 limits assumed): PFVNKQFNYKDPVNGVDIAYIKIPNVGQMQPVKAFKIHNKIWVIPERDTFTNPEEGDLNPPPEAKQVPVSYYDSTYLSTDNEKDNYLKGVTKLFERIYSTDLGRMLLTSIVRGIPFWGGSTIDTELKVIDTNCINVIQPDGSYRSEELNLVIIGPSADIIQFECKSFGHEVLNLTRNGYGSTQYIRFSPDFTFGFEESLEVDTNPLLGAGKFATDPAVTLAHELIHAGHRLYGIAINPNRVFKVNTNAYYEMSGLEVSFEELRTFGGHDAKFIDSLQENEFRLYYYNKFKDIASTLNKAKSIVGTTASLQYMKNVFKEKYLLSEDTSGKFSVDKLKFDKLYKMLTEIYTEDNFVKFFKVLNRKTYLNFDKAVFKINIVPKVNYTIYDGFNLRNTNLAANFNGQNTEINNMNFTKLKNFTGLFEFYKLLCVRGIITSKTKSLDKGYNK

In turn, `Cc1cccc(NC(c2ccc(C)s2)c2ccc3ccc(C)nc3c2O)n1` (stereo not drawn) yielded an IC50 in data set [1] greater than 100 µM.

Turning to `Cc1ccc(C(Nc2ccccn2)c2ccc3cccnc3c2O)cc1` (stereo not drawn), the IC50 in data set [1] is 2.5 µM. For the molecule `CCCC(=O)NC(c1ccccc1Cl)c1ccc2cccnc2c1O` (stereo not drawn), in data set [1], the IC50 was greater than 100 µM. In [1], `COc1cccc(C(NC(C)=O)c2ccc3cccnc3c2O)c1` (stereo not drawn) registered an IC50 greater than 100 µM. Molecule `CC(C)Oc1c(C(Nc2ccccn2)c2ccccc2)ccc2cccnc12` (stereo not drawn) returned an IC50 in data set [1] greater than 100 µM. Molecule `CC(C)C(=O)NC(c1ccccc1Cl)c1ccc2cccnc2c1O` (stereo not drawn) showed an IC50 in data set [1] greater than 100 µM. Turning to `O=C(NC(c1ccccc1Cl)c1ccc2cccnc2c1O)c1ccccc1` (stereo not drawn), the IC50 in [1] was 0.8 µM. On the same count and under the same terms, the figure for `Cc1ccccc1C(Nc1ccccn1)c1ccc2cccnc2c1O` (stereo not drawn) is 3.6 µM. Take `Cc1ccc2ccc(C(Nc3ccccn3)c3ccccc3C)c(O)c2n1` (stereo not drawn): it took 1.6 µM to reach half-maximal inhibition in data set [1] (IC50). Against the preceding molecule, the IC50 is about 2.2-fold lower. Regarding `Cc1cccc(NC(c2ccccc2[N+](=O)[O-])c2ccc3ccc(C)nc3c2O)n1` (stereo not drawn), the 50% inhibitory concentration (IC50) in data set [1] is 10.7 µM. Against the preceding molecule, the IC50 is about 6.7-fold higher. Still for that read-out and setting: the figure for `Cc1ccnc(NC(c2ccccc2[N+](=O)[O-])c2ccc3ccc(C)nc3c2O)c1` (stereo not drawn) is 0.9 µM; for `Cc1ccnc(NC(c2ccccn2)c2ccc3cccnc3c2O)c1` (stereo not drawn) it is 13.4 µM. Still for that read-out and setting: for `Cc1ccnc(NC(c2ccccn2)c2ccc3ccc(C)nc3c2O)c1` (stereo not drawn) the value was 2.1 µM; for `Cc1ccnc(NC(c2cccc([N+](=O)[O-])c2)c2ccc3cccnc3c2O)c1` (stereo not drawn), 4.6 µM; for `Cc1ccnc(NC(c2cccc([N+](=O)[O-])c2)c2ccc3ccc(C)nc3c2O)c1` (stereo not drawn), 1.1 µM. The same measure, in the same setting: the figure for `Cc1ccc2ccc(C(Nc3ccccn3)c3cccc(OCc4ccccc4)c3)c(O)c2n1` (stereo not drawn) is 1.4 µM; for `Cc1cccc(NC(c2cccc(OCc3ccccc3)c2)c2ccc3ccc(C)nc3c2O)n1` (stereo not drawn) it is 3.5 µM.

In data set [1], `COc1cccc(C(Nc2cc(C)ccn2)c2ccc3ccc(C)nc3c2O)c1` (stereo not drawn) yielded an IC50 of 2 µM.

With `Cc1ccnc(NC(c2ccc(Cl)c(Cl)c2)c2ccc3cccnc3c2O)c1` (stereo not drawn), in data set [1], the IC50 amounted to 1.5 µM. The IC50 values of the last two molecules are within 1.5-fold of each other.

For the molecule `Cc1ccnc(NC(c2ccc(Cl)c(Cl)c2)c2ccc3ccc(C)nc3c2O)c1` (stereo not drawn), in data set [1], the 50% inhibitory concentration (IC50) was determined as 1.2 µM. On to `COc1ccc(C(Nc2ccccn2)c2ccc3cccnc3c2O)cc1OC` (stereo not drawn), for which the IC50 in data set [1] came to 6.2 µM. This IC50 is about 5.2-fold higher than that of the molecule before. In data set [1], `COc1ccc(C(Nc2ccccn2)c2ccc3ccc(C)nc3c2O)cc1OC` (stereo not drawn) yielded an IC50 of 3 µM. In turn, `Oc1c(C(Nc2ccccn2)c2ccc(F)cc2)ccc2cccnc12` (stereo not drawn) registered an IC50 in data set [1] of 7.1 µM. This IC50 is about 2.4-fold higher than that of the molecule before. Take `Cc1ccc2ccc(C(Nc3ccccn3)c3ccc(F)cc3)c(O)c2n1` (stereo not drawn): the IC50 in [1] amounted to 2.8 µM. `Cc1ccc(C(Nc2ccccn2)c2ccc3ccc(C)nc3c2O)cc1` (stereo not drawn) displayed a 50% inhibitory concentration (IC50) in data set [1] of 2.1 µM. The IC50 values of the last two molecules are within 1.5-fold of each other. The same measure, in the same setting: the figure for `CC(=O)NC(c1ccc(C)cc1)c1ccc2cccnc2c1O` (stereo not drawn) is greater than 100 µM. In [1], `CC(=O)NC(c1ccc(N(C)C)cc1)c1ccc2cccnc2c1O` (stereo not drawn) displayed an IC50 greater than 100 µM. Molecule `CN(C)c1ccc(C(NC(=O)Cc2ccccc2)c2ccc3cccnc3c2O)cc1` (stereo not drawn) had a half-inhibitory concentration (IC50) in data set [1] of 7.1 µM. Still for that read-out and setting: the figure for `Cc1ccnc(NC(c2ccc(N(C)C)cc2)c2ccc3cccnc3c2O)c1` (stereo not drawn) is 3.5 µM; for `Cc1ccnc(NC(c2ccc(N(C)C)cc2)c2ccc3ccc(C)nc3c2O)c1` (stereo not drawn) it is 2.5 µM; for `Cc1cccc(NC(c2ccc(N(C)C)cc2)c2ccc3ccc(C)nc3c2O)n1` (stereo not drawn) it is 4.5 µM. As to `COc1ccc(C(Nc2ccccn2)c2ccc3cccnc3c2O)cc1` (stereo not drawn), the results for the Drug metabolism with Liver microsome [2] and with Liver microsome [8] were 0.487 µM/min/mg and 0.242 µM/min/mg, respectively. For the same molecule, in data set [3], the solubility (thermodynamic) at 24 h is 102 µM (≈ 36.5 µg/mL). Further, the results for the Stability in the data set on Plasma [4] and in the data set with Plasma [5] were 42.2% and 53.4%, respectively. The same molecule yielded an IC50 in data set [1] of 5.6 µM. In addition, the t1/2 in the data set with Liver microsome [6] stood at 0.378 h; in the data set with Plasma [7], 6.1 h; with Liver microsome [9] it was 0.188 h; in the data set with Plasma [10], 5 h.

As for `COc1ccc(C(Nc2ccccn2)c2ccc3ccc(C)nc3c2O)cc1` (stereo not drawn), the Drug metabolism in the data set on Liver microsome [2] amounted to 0.627 µM/min/mg; in the data set with Liver microsome [8] it was 0.324 µM/min/mg. Moreover, in data set [3], the thermodynamic solubility at 24 h worked out at 76.7 µM (≈ 28.5 µg/mL). Also, the Stability in the data set with Plasma [4] worked out at 86.6%; with Plasma [5], 66.2%. The molecule also displayed a half-maximal inhibitory concentration (IC50) in data set [1] of 1.9 µM. The t1/2 with Liver microsome [6] was determined as 0.283 h; in the data set with Plasma [7], 10.7 h; with Liver microsome [9], 0.147 h; with Plasma [10], 5 h.

Molecule `Cc1ccc2ccc(C(Nc3ccccn3)c3ccc(C)s3)c(O)c2n1` (stereo not drawn) came in with an IC50 in data set [1] of 2 µM.

As for `Oc1c(C(Nc2ccccc2Cl)c2ccccn2)ccc2cccnc12` (stereo not drawn), the IC50 in [1] stood at 5.6 µM. Turning to `Oc1c(C(Nc2ccccc2Cl)c2cccnc2)ccc2cccnc12` (stereo not drawn), in data set [1], the IC50 is 1.9 µM. On the same count and under the same terms, the figure for `CCOC(=O)c1ccc(NC(c2ccccn2)c2ccc3cccnc3c2O)cc1` (stereo not drawn) is 5.1 µM; for `CCOC(=O)c1ccc(NC(c2cccnc2)c2ccc3cccnc3c2O)cc1` (stereo not drawn) it is 2.9 µM. On the same count and under the same terms, the figure for `COC(=O)c1cccc(NC(c2ccccn2)c2ccc3cccnc3c2O)c1` (stereo not drawn) is 7.8 µM.

Take `COC(=O)c1cccc(NC(c2cccnc2)c2ccc3cccnc3c2O)c1` (stereo not drawn): the IC50 in data set [1] worked out at 4.2 µM. In data set [1], `CCCOC(=O)c1ccc(NC(c2ccccn2)c2ccc3cccnc3c2O)cc1` (stereo not drawn) returned an IC50 of 5.6 µM. The IC50 values of the last two molecules are within 1.5-fold of each other.

In data set [1], `CCCOC(=O)c1ccc(NC(c2cccnc2)c2ccc3cccnc3c2O)cc1` (stereo not drawn) yielded an IC50 of 3 µM. Molecule `COc1ccc(C)cc1NC(c1ccccn1)c1ccc2cccnc2c1O` (stereo not drawn) yielded an IC50 in data set [1] of 5.1 µM.

On to `COc1ccc(C)cc1NC(c1cccnc1)c1ccc2cccnc2c1O` (stereo not drawn), for which the IC50 in data set [1] stood at 4.4 µM. This IC50 and that of the molecule before are within 1.5-fold of each other. Same read-out and setting: the figure for `Cc1cc(Cl)ccc1NC(c1ccccn1)c1ccc2cccnc2c1O` (stereo not drawn) is 5.2 µM; for `Cc1cc(Cl)ccc1NC(c1cccnc1)c1ccc2cccnc2c1O` (stereo not drawn) it is 2.3 µM.

`Cc1cccc(NC(c2ccccn2)c2ccc3cccnc3c2O)c1` (stereo not drawn): the IC50 in data set [1] turned out to be 16.7 µM. Still for that read-out and setting: the figure for `Cc1cccc(NC(c2cccnc2)c2ccc3cccnc3c2O)c1` (stereo not drawn) is 6.7 µM. For `Oc1c(CNc2ccccn2)ccc2cccnc12`, the results for the Drug metabolism with Liver microsome [2] and in the data set with Liver microsome [8] were 0.149 µM/min/mg and 0.203 µM/min/mg, respectively. Further, the thermodynamic solubility at 24 h in [3] turned out to be 1140 µM (≈ 287 µg/mL). Further, the Stability with Plasma [4] was found to be 76.3%; with Plasma [5], 96.1%. The same molecule yielded an IC50 in data set [1] of 26.7 µM. Moreover, the t1/2 is 0.452 h with Liver microsome [6], 14.2 h with Plasma [7], 0.613 h in the data set on Liver microsome [9] and 12.9 h in the data set with Plasma [10].

Turning to `Cc1ccc2c(Cl)cc(I)c(O)c2n1`, the IC50 in data set [1] worked out at 14.1 µM. In turn, `CCC(=O)NC(c1ccc(OC)c(OC)c1)c1ccc2cccnc2c1O` (stereo not drawn) displayed an IC50 in data set [1] greater than 100 µM. In the case of `COc1cccc(C(Nc2cc(C)ccn2)c2ccc3cccnc3c2O)c1` (stereo not drawn), in [1], 3.3 µM corresponded to half-maximal inhibition (IC50). On the same count and under the same terms, the figure for `CCC(=O)NC(c1ccc(N(C)C)cc1)c1ccc2cccnc2c1O` (stereo not drawn) is greater than 100 µM; for `CCC(=O)NC(c1ccccc1Cl)c1ccc2cccnc2c1O` (stereo not drawn) it is greater than 100 µM; for `Cc1ccc2cccc(O)c2n1` [8-HYDROXY QUINALDINE] it is greater than 30 µM. On the same count and under the same terms, for `Oc1cccc2cccnc12` [OXYQUINOLINE] the value was greater than 30 µM.

For orientation: IC50 means the concentration that inhibits the measured activity by half. By thermodynamic solubility is commonly meant solubility found after equilibrating the solid with the medium.
